Experimental findings from ChEMBL document CHEMBL1123969, “Cardiovascular effects of new water-soluble derivatives of forskolin” (J Med Chem, 1988) are described below.

Experiment [1] has as its system Felis catus. Nature of the experiment: Effective dose for lowering of blood pressure in anesthetized cat when administered intravenously; NA=Not active. The format is functional, organism-based. In outline:
(§1)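 Cats of either sex, 3–4 kg, under ether induction and chloralose (70 mg/kg iv). Compounds in distilled water or propylene glycol were given iv via the femoral vein at 0.01–10 mg/kg. Fall in mean arterial pressure read 10 min post-dose. ED20 taken graphically from the log dose-response curve, with doses run in triplicate.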

Experiment [2] is filed under the species Cavia porcellus. Briefly: Positive inotropic activity in spontaneously beating guinea pig atria. It counts as functional, organism-based. Summed up: (§2)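 Guinea pig atria, spontaneously beating, in Ringer solution at 32 °C gassed with 95% O2/5% CO2. Isometric force recorded at 0.5–1 g initial tension after 30 min stabilization. Compounds in water or propylene glycol given cumulatively at 0.01–30 μg/mL, with 7 min contact per dose. EC50 for a 50% force increase taken graphically from the dose-response curve, in triplicate.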

The species named for experiment [3] is Cavia porcellus. Nature of the experiment: Positive inotropic activity was assessed in spontaneously beating guinea pig atria; NA=Not active. The format is functional, organism-based. In outline:
as §2

Experiment [4] deals with Felis catus. Nature of the experiment: Effective dose for lowering blood pressure in anesthetized cat when administered intravenously. As to conditions: iv. The format is functional. Summed up:
as §1

≈ marks a conversion by molar mass, not a printed value. Calls of active or inactive are those of the source. No cut-off for these calls is given here.

A word on the EC50: it is the concentration that produces a half-maximal response. A high value points to weaker potency. Regarding `C=C[C@@]1(C)CC(=O)[C@]2(O)C3(C)C(C(OC(=O)CN4CCC(C)CC4)C(O)[C@@]2(C)O1)C(C)(C)CC[C@@H]3O.Cl` (stereo not given in full), the ED20 entry with Felis catus [1] was “inactive”. The compound also gave an EC50 in the experiment listed under Cavia porcellus [2] of 2.6 µg/mL.
Turning to `C=C[C@@]1(C)CC(=O)[C@]2(O)C3(C)C(C(OC(=O)CN(CC)CC)C(O)[C@@]2(C)O1)C(C)(C)CC[C@@H]3O.Cl` (stereo not given in full), the EC50 result in the experiment listed under Cavia porcellus [3] was “Not Active”. Moreover, in the experiment with Felis catus [1], the ED20 result was “inactive”.
On to `C=C[C@@]1(C)CC(=O)[C@]2(O)C3(C)C(C(O)C(OC(=O)CN4C(C)CCCC4C)[C@@]2(C)O1)C(C)(C)CC[C@@H]3O.Cl` (stereo not given in full), for which the EC50 result in the experiment filed under Cavia porcellus [3] is “Not Active”. The ED20 entry in the experiment with Felis catus [1] was “inactive”.
For `C=C[C@@]1(C)CC(=O)[C@]2(O)C3(C)C(C(O)C(OC(=O)CN4CCC(O)(c5ccccc5)CC4)[C@@]2(C)O1)C(C)(C)CC[C@@H]3O.Cl` (stereo not given in full), in that order: “Not Active” and “inactive”.
For `C=C[C@@]1(C)CC(=O)[C@]2(O)C3(C)C(C(OC(=O)Cn4c(=O)c5c(ncn5COCCOC)n(C)c4=O)C(O)[C@@]2(C)O1)C(C)(C)CC[C@@H]3O` (stereo not given in full), the EC50 entry in the experiment filed under Cavia porcellus [3] is “Not Active”. For the same compound, the ED20 entry in the experiment with Felis catus [1] is “inactive”.
On to `C=C[C@@]1(C)CC(=O)[C@]2(O)C3(C)C(C(OC(=O)CN4CCC(O)CC4)C(O)[C@@]2(C)O1)C(C)(C)CC[C@@H]3O.Cl` (stereo not given in full), for which the ED20 entry in the experiment on Felis catus [1] is “inactive”. The same compound had an EC50 in the experiment listed under Cavia porcellus [2] of 3 µg/mL.
Take `C=C[C@@]1(C)CC(=O)[C@]2(O)C3(C)C(C(OC(=O)CN4C(C)CCCC4C)C(O)[C@@]2(C)O1)C(C)(C)CC[C@@H]3O.Cl` (stereo not given in full): the EC50 entry in the experiment filed under Cavia porcellus [3] is given as “Not Active”. The ED20 entry in the experiment with Felis catus [1] was “inactive”.
On to `C=C[C@@]1(C)CC(=O)[C@]2(O)C3(C)C(C(OC(=O)CCCN4CCCCC4)C(O)[C@@]2(C)O1)C(C)(C)CC[C@@H]3O.Cl` (stereo not given in full), for which, in the experiment listed under Cavia porcellus [3], the EC50 entry is on record as “Not Active”. This compound also gave an ED20 with Felis catus [4] of 3 mg/kg.
In the case of `C=C[C@@]1(C)CC(=O)[C@]2(O)C3(C)C(C(O)C(OC(=O)CCCN4CCN(C)CC4)[C@@]2(C)O1)C(C)(C)CC[C@@H]3O.Cl` (stereo not given in full), the EC50 result in the experiment listed under Cavia porcellus [3] was “Not Active”. In the experiment on Felis catus [4], this compound registered an ED20 of 0.8 mg/kg.
Turning to `C=C[C@@]1(C)CC(=O)[C@]2(O)C3(C)C(C(OC(=O)CCN4CCOCC4)C(O)[C@@]2(C)O1)C(C)(C)CC[C@@H]3O.Cl` (stereo not given in full), in the experiment filed under Cavia porcellus [3], the EC50 entry was “Not Active”. Also, the ED20 result with Felis catus [1] was “inactive”.
On to `C=C[C@@]1(C)CC(=O)[C@]2(O)C3(C)C(C(O)C(OC(=O)C(C)N4CCN(C)CC4)[C@@]2(C)O1)C(C)(C)CC[C@@H]3O.Cl` (stereo not given in full), for which the EC50 entry in the experiment listed under Cavia porcellus [3] was “Not Active”. The ED20 with Felis catus [4] turned out to be 10 mg/kg.
For `C=C[C@@]1(C)CC(=O)[C@]2(O)C3(C)C(C(O)C(OC(=O)CNC(=O)OC(C)(C)C)[C@@]2(C)O1)C(C)(C)CC[C@@H]3O` (stereo not given in full), the ED20 entry with Felis catus [1] was “inactive”. Also, in the experiment filed under Cavia porcellus [2], the EC50 turned out to be 9.2 µg/mL (≈ 17.5 µM).
For the compound `C=C[C@@]1(C)CC(=O)[C@]2(O)C3(C)C(C(OC(=O)CN(C)C4CCCCC4)C(O)[C@@]2(C)O1)C(C)(C)CC[C@@H]3O.ClC(Cl)Cl` (stereo not given in full), the EC50 entry in the experiment listed under Cavia porcellus [3] was “Not Active”. This compound displayed an ED20 with Felis catus [4] of 3.5 mg/kg.
Turning to `C=C[C@@]1(C)CC(=O)[C@]2(O)C3(C)C(C(O)C(OC(=O)CN(CC(=O)OC4C(O)C5C(C)(C)CC[C@H](O)C5(C)[C@@]5(O)C(=O)C[C@](C)(C=C)O[C@]45C)Cc4ccccc4)[C@@]2(C)O1)C(C)(C)CC[C@@H]3O` (stereo not given in full), in the experiment filed under Cavia porcellus [3], the EC50 result was “Not Active”. Also, the ED20 entry with Felis catus [1] is “inactive”.
With `C=C[C@@]1(C)CC(=O)[C@]2(O)C3(C)C(C(O)C(OC(=O)CN4CCC(NC(=O)c5ccccc5)CC4)[C@@]2(C)O1)C(C)(C)CC[C@@H]3O` (stereo not given in full), the EC50 entry in the experiment filed under Cavia porcellus [3] is recorded as “Not Active”. In the experiment with Felis catus [4], this compound showed an ED20 of 3 mg/kg.
